Experimental findings from ChEMBL document CHEMBL5120934, “Development of Urea-Bond-Containing Michael Acceptors as Antitrypanosomal Agents Targeting Rhodesain” (ACS Med Chem Lett, 2022) are described below.

A value given as a limit tells only on which side of the number the result lay.

The target of test [1] is Rhodesain (Trypanosoma brucei rhodesiense) (UniProt Q95PM0). Description: Binding affinity to recombinant Trypanosoma brucei rhodesiense rhodesain assessed as Kinact using Cbz-Phe-Arg-AMC as fluorogenic substrate measured for 10 mins every 30 seconds by fluorescence microplate reader assay. In a few lines: (§1)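 Rhodesain activity was followed fluorogenically with the substrate Cbz-Phe-Arg-AMC. Inhibitors were serially diluted and assayed down to the concentration giving minimal inhibition. Irreversible inhibition was characterized by Ki and kinact (the rate of covalent E-I complex formation), and k2nd was calculated as kinact/Ki.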

Test [2] shares this target. As to the kind of experiment: Inhibition of Trypanosoma brucei rhodesiense rhodesain at 0.1 uM using Cbz-Phe-Arg-AMC as fluorogenic substrate measured for 10 mins every 30 seconds by fluorescence microplate reader assay. In a few lines: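 Single-concentration fluorogenic screen against rhodesain with the substrate Cbz-Phe-Arg-AMC, each compound at 0.1 μM. DMSO served as the negative control and E-64 as the positive control. The read-out was percentage inhibition.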

The target of test [3] is Replicase polyprotein 1ab (Severe acute respiratory syndrome coronavirus 2) (UniProt P0DTD1). As to the kind of experiment: Inhibition of C-terminal His-tagged SARS-CoV-2 MPro expressed in Escherichia coli BL21(DE3) at 100 uM using Dabcyl-KTSAVLQSGFRKME-Edans as fluorogenic substrate incubated for 10 mins by FRET assay. Put shortly: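 Single-concentration preliminary screen of viral main protease at 100 μM. Read-out is percentage inhibition of protease activity. No follow-up dilution series or mode-of-inhibition kinetics were run.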

Test [4] concerns the target Rhodesain (Trypanosoma brucei rhodesiense) (UniProt Q95PM0). As to the kind of experiment: Binding affinity to recombinant Trypanosoma brucei rhodesiense rhodesain assessed as binding constant measured at second inhibition step using Cbz-Phe-Arg-AMC as fluorogenic substrate measured for 10 mins every 30 seconds by fluorescence microplate reader assay. In a few lines:
as §1

The target is the same in test [5]. Description: Inhibition of Trypanosoma brucei rhodesiense rhodesain expressed in pichia pastoris assessed as binding constant measured at second inhibition step using Z-Phe-Arg-N-methylcoumarin as substrate by fluorometric assay.
A further test has as its system Trypanosoma brucei. Description: Antitrypanosomal activity against bloodstream form of Trypanosoma brucei. As to conditions: read-out: ED50 (the source's name). Format: functional.

What is called inhibition is the change of the read-out against control, counted positive when it falls. Read a low inhibition as little suppression.

Sequence of Rhodesain (Trypanosoma brucei rhodesiense) (Q95PM0 1-450): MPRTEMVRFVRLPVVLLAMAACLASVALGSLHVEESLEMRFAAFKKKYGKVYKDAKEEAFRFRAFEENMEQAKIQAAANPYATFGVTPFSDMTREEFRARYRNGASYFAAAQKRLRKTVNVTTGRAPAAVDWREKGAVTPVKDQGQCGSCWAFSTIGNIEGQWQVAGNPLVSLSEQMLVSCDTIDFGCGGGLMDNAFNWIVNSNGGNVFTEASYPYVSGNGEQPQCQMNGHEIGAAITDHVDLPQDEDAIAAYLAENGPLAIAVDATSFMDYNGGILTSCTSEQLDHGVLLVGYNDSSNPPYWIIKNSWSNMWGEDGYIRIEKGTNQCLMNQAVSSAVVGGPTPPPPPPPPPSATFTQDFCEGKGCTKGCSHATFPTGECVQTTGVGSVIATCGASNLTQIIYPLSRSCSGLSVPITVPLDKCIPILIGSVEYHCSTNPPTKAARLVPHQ

Turning to `CC(=O)/C=C/[C@H](CCc1ccccc1)NC(=O)[C@H](Cc1ccccc1)NC(=O)Nc1ccc(Cl)cc1`, the Kinact in test [1] came to 0.0023 min⁻¹. Further, the inhibition in test [2] is over 80%; in test [3], 33%.
For the compound `CC(=O)/C=C/[C@H](CCc1ccccc1)NC(=O)[C@H](CC(C)C)NC(=O)Nc1ccc(C)cc1`, the Kinact in test [1] was 0.0042 min⁻¹. In addition, in test [4], the K was 10400 10^3/M/min.
With `CC(=O)/C=C/[C@H](CCc1ccccc1)NC(=O)[C@H](Cc1ccccc1)NC(=O)Nc1ccc(F)cc1`, the Kinact in test [1] came to 0.0021 min⁻¹. For the same compound, the inhibition in test [2] was over 80%; in test [3], 33%.
With `CC(=O)/C=C/[C@H](CCc1ccccc1)NC(=O)[C@H](Cc1ccccc1)NC(=O)Nc1ccccc1`, the Kinact in test [1] turned out to be 0.0021 min⁻¹. Further, the K in test [4] was 16700 10^3/M/min. Further, the results for the inhibition in test [2] and in test [3] were over 80% and 33%, respectively.
For `COc1ccc(NC(=O)N[C@@H](Cc2ccccc2)C(=O)N[C@H](/C=C/C(C)=O)CCc2ccccc2)cc1`, the Kinact in test [1] stood at 0.0059 min⁻¹. Moreover, the inhibition in test [2] was over 80%; in test [3], 33%.
In the case of `CC(=O)/C=C/[C@H](CCc1ccccc1)NC(=O)[C@H](Cc1ccccc1)NC(=O)Nc1ccc(C)cc1`, in test [1], the Kinact amounted to 0.0023 min⁻¹. The K in test [4] is 10400 10^3/M/min. Further, the results for the inhibition in test [2] and in test [3] were over 80% and 33%, respectively.
As to `CC(=O)/C=C/[C@H](CCc1ccccc1)NC(=O)[C@H](CC(C)C)NC(=O)Nc1ccc(Cl)cc1C`, the Kinact in test [1] worked out at 0.0123 min⁻¹. In addition, the K in test [4] was 14000 10^3/M/min.
Take `CN1CCN(C(=O)N[C@@H](Cc2ccccc2)C(=O)N[C@H](/C=C/S(=O)(=O)c2ccccc2)CCc2ccccc2)CC1` [K-777]: the K in test [5] is 9000 10^3/M/min. The EC50 in the test on Trypanosoma brucei was found to be 900 nM.
Consider `CC(=O)/C=C/[C@H](CCc1ccccc1)NC(=O)[C@H](Cc1ccccc1)NC(=O)Nc1ccc(Cl)cc1C(F)(F)F`, for which the Kinact in test [1] was found to be 0.006 min⁻¹. For the same compound, the inhibition in test [2] was over 80%; in test [3] it was 33%.
As for `CC(=O)/C=C/[C@H](CCc1ccccc1)NC(=O)[C@H](Cc1ccccc1)NC(=O)Nc1c(F)cccc1F`, the Kinact in test [1] worked out at 0.0022 min⁻¹. Further, the inhibition in test [2] was over 80%; in test [3] it was 33%.
Consider `CC(=O)/C=C/[C@H](CCc1ccccc1)NC(=O)[C@H](Cc1ccccc1)NC(=O)Nc1cccc2ccccc12`, for which the Kinact in test [1] turned out to be 0.0084 min⁻¹. Besides, the inhibition is over 80% in test [2] and 33% in test [3].
In the case of `CC(=O)/C=C/[C@H](CCc1ccccc1)NC(=O)[C@H](Cc1ccccc1)NC(=O)Nc1ccc(Cl)cc1C`, the Kinact in test [1] worked out at 0.0053 min⁻¹. Moreover, the K in test [4] is 14700 10^3/M/min. Besides, the inhibition is over 80% in test [2] and 33% in test [3].
